Active and inactive are the calls of the source. The calls are words filed in the database; no cut-off is given here.

Experimental findings from ChEMBL document CHEMBL3627626, “6-Substituted Pyrrolo[2,3-d]pyrimidine Thienoyl Regioisomers as Targeted Antifolates for Folate Receptor α and the Proton-Coupled Folate Transporter in Human Tumors” (J Med Chem, 2015) are described below.

Data set [1] deals with T1, Trifunctional purine biosynthetic protein adenosine-3 (Homo sapiens) (UniProt P22102).
T1 sequence (whole entry): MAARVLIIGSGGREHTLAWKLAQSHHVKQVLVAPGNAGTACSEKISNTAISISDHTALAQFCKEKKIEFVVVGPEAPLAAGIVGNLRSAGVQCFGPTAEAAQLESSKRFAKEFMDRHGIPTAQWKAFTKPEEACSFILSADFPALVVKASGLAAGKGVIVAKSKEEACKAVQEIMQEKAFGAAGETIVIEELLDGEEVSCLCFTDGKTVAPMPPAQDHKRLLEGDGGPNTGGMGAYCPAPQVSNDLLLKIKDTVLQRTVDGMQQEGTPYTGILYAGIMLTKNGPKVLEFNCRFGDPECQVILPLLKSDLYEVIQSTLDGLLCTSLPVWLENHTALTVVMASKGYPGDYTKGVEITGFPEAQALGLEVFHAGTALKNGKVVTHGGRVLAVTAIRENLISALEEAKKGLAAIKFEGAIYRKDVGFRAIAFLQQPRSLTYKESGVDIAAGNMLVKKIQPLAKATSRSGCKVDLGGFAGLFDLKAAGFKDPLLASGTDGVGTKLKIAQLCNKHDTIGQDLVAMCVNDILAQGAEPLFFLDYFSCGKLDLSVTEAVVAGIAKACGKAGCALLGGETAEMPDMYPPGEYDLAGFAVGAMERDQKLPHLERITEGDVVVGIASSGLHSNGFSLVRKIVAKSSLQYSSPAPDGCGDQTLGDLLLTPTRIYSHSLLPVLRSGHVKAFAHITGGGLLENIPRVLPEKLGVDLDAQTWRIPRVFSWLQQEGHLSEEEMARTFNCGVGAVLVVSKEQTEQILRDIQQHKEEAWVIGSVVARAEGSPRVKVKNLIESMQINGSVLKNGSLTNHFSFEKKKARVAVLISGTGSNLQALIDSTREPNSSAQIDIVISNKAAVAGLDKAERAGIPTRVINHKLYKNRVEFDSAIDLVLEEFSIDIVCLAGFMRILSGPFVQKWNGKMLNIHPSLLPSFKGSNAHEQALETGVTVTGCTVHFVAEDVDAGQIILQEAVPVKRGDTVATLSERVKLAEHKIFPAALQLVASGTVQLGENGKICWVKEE
The experiment in a line: Inhibition of GARFTase in human KB cells expressing FRalpha/PCFT/RFC assessed as cell growth inhibition after 96 hrs by CellTiter-Blue assay in presence of adenosine. Type of data set: cell-based. (Alamar Blue is a resazurin reagent that responds to reducing activity.)

Data set [2] addresses T1, Trifunctional purine biosynthetic protein adenosine-3 (Homo sapiens). The experiment in a line: Inhibition of GARFTase in human KB cells expressing FRalpha/PCFT/RFC assessed as cell growth inhibition after 96 hrs by CellTiter-Blue assay in presence of AICA. In kind it is cell-based.
The target in data set [3] is T2, Trifunctional purine biosynthetic protein adenosine-3 (Homo sapiens, UniProt P22102).
T2 sequence (P22102 whole entry): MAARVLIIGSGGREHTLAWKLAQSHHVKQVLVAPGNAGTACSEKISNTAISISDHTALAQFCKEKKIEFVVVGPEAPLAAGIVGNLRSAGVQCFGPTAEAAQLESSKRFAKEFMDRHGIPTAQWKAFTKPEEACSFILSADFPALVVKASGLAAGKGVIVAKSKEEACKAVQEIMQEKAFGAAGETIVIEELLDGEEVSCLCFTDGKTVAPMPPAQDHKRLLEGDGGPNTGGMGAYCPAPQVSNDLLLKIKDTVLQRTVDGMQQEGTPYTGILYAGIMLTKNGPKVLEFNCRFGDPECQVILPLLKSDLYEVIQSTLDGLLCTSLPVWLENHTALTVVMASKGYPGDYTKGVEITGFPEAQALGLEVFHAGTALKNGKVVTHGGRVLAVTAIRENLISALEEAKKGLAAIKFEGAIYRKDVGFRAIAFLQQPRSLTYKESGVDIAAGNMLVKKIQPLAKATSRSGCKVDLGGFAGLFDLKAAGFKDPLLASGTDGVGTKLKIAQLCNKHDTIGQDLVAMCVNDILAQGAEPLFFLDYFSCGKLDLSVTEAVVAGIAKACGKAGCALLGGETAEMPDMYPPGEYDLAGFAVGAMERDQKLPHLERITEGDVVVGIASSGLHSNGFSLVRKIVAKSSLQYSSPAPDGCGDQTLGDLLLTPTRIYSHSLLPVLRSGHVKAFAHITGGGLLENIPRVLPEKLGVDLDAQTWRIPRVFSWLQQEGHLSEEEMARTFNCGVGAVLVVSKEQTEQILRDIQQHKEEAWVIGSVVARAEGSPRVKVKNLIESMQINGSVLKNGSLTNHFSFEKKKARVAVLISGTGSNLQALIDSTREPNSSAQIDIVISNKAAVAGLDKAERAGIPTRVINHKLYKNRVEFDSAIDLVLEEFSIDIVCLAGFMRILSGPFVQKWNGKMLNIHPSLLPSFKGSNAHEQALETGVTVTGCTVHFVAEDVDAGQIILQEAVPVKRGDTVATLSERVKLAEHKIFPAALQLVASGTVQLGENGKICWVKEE
Kind of data set: Inhibition of GARFTase in human KB cells expressing FRalpha/PCFT/RFC assessed as incorporation of [14C(U)]-glycine into [14C]-formyl GAR preincubated for 1 hr followed by azaserine, L-glutamine, 14C(U)]-glycine addition measured after 16 hrs. Type of data set: cell-based. The gist of the method:
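In situ assay in KB cells. Cells were exposed to a range of drug concentrations with [14C]glycine for 16 h under proliferation-assay conditions, with azaserine present. Radiolabelled metabolites were extracted and separated on anion exchange columns, and [14C]formyl GAR quantified. Mean ±SE of three experiments.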

Data set [4] concerns the target T2, Trifunctional purine biosynthetic protein adenosine-3. Kind of data set: Inhibition of human recombinant His-tagged GARFTase assessed as formation of 5,8-dideazafolate from 10-formyl-5,80-dideazafolic acid measured every 15 secs over 20 mins by spectrophotometric analysis.
Data set [5] concerns R2. Kind of data set: Cytotoxicity against PCFT-null Chinese hamster R2 cells assessed as cell growth inhibition after 96 hrs by CellTiter-Blue assay. Particulars: R2, 96 h. In kind it is cell-based, Cricetulus griseus.
Data set [6] concerns R2. The experiment in a line: Cytotoxicity against Chinese hamster R2 cells transfected with empty PCDNA3 assessed as cell growth inhibition after 96 hrs by CellTiter-Blue assay. In kind it is cell-based, Cricetulus griseus.
Data set [7] addresses T3, Proton-coupled folate transporter (Homo sapiens) (UniProt Q96NT5).
T3 sequence (whole entry): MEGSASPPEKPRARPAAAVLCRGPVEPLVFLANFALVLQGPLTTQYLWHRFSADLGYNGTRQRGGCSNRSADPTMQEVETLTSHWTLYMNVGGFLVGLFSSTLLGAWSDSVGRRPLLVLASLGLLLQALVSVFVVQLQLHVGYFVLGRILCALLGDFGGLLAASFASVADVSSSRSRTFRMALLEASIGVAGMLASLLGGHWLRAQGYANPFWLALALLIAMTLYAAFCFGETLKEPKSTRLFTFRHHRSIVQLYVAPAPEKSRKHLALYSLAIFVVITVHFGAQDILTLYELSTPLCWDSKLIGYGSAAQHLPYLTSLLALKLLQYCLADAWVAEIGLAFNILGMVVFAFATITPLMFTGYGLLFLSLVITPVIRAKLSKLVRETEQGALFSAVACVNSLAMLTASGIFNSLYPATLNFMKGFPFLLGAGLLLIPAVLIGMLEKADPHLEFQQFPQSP
Kind of data set: Binding affinity to human PCFT expressed in Chinese hamster R2/PCFT4 cells assessed as cell growth inhibition after 96 hrs by CellTiter-Blue assay in presence of 200 nM folic acid. In kind it is cell-based. The gist of the method:
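Human-PCFT-transfected R2 CHO cells, precultured with G418, were plated at ~2500–5000 cells/well across a range of drug concentrations. Medium was folate-free RPMI 1640 (pH 7.2) with 25 nM LCV and 10% dialyzed FBS. Parallel wells received 200 nM folic acid. Incubated up to 96 h, then read with CellTiter Blue fluorescence (ex 560/em 590 nm).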

Data set [8] relates to KB. The experiment in a line: Antiproliferative activity against human KB cells expressing FRalpha/PCFT/RFC assessed as cell growth inhibition after 96 hrs by CellTiter-Blue assay. Type of data set: functional, cell-based.
The test system of data set [9] is KB. Kind of data set: Antiproliferative activity against human KB cells expressing FRalpha/PCFT/RFC assessed as cell growth inhibition after 96 hrs by CellTiter-Blue assay in presence of 200 nM folic acid. In kind it is functional, cell-based.
Data set [10] has as its target Folate receptor alpha (Homo sapiens) (UniProt P15328). The experiment in a line: Displacement of [3H]-folic acid from human FRalpha expressed in Chinese hamster RT16 cells after 15 mins relative to folic acid. In kind it is cell-based. The method, boiled down:
(§1)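 Competitive binding to surface folate receptor on RT16 (FRα) or D4 (FRβ) CHO cells. Cells were acid-washed (pH 3.5) to strip bound folate, then incubated in HEPES-buffered saline pH 7.4 with 50 nM [3H]folic acid plus unlabeled ligand (0–1000 nM) for 15 min at 0 °C. Bound label was normalised to protein. Affinity is the inverse molar ratio for 50% displacement, with folic acid set to 1. Mean of 4–10 experiments ±SE.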
In general terms: Displacement assays read how much labelled ligand stays bound in the presence of the test substance.

In data set [11] the target is Folate receptor beta (Homo sapiens) (UniProt P14207). Kind of data set: Displacement of [3H]-folic acid from human FRbeta expressed in Chinese hamster D4 cells after 15 mins relative to folic acid. In kind it is cell-based. The gist of the method: as §1
Sequence of Folate receptor beta (Homo sapiens) (P14207 17-230 limits assumed): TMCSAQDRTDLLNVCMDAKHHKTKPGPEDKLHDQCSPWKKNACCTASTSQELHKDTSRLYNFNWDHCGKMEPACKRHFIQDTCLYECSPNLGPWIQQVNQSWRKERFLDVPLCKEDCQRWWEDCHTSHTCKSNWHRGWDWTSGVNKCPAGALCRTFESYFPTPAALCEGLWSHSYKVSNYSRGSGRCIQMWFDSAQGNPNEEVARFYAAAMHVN
Data set [12] has as its target T1, Trifunctional purine biosynthetic protein adenosine-3 (Homo sapiens). Kind of data set: Inhibition of GARFTase in human KB cells expressing FRalpha/PCFT/RFC assessed as cell growth inhibition after 96 hrs by CellTiter-Blue assay in presence of thymidine. Type of data set: cell-based.
Substrate in data set [13]: Nc1nc2[nH]c(CCCc3cc(C(=O)N[C@@H](CCC(=O)O)C(=O)O)cs3)cc2c(=O)[nH]1
Kind of data set: (§2) Binding affinity to human PCFT expressed in Chinese hamster R2/PCFT4 cells assessed as intracellular drug transport rate at 37 degC at pH 5.5 measured over 2 mins by Lineweaver-Burk plot analysis. In kind it is cell-based. The gist of the method: (§3)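 R2/PCFT4 CHO cells were grown as monolayers, transferred to spinner flasks, and used as suspensions (5–10 × 10⁷ cells). Uptake was quenched with ice-cold DPBS and cells were NaOH-solubilized. Results are pmol/mg protein; Kt and Vmax come from Lineweaver–Burke plots.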

Substrate in data set [14]: Nc1nc2[nH]cc(CCc3ccc(C(=O)N[C@@H](CCC(=O)O)C(=O)O)cc3)c2c(=O)[nH]1
The data set is described as §2. In kind it is cell-based. The gist of the method:
as §3

Substrate in data set [15]: Nc1nc2[nH]c(CCCc3cc(C(=O)N[C@@H](CCC(=O)O)C(=O)O)cs3)cc2c(=O)[nH]1
Kind of data set: (§4) Binding affinity to human PCFT expressed in Chinese hamster R2/PCFT4 cells assessed as intracellular drug transport rate at 37 degC at pH 6.8 measured over 2 mins by Lineweaver-Burk plot analysis. Type of data set: cell-based. The gist of the method:
as §3

Substrate in data set [16]: Nc1nc2[nH]cc(CCc3ccc(C(=O)N[C@@H](CCC(=O)O)C(=O)O)cc3)c2c(=O)[nH]1
The description is as §4. Type of data set: cell-based. The method, boiled down:
as §3

Sequence of Folate receptor alpha (Homo sapiens) (P15328 25-234 limits assumed): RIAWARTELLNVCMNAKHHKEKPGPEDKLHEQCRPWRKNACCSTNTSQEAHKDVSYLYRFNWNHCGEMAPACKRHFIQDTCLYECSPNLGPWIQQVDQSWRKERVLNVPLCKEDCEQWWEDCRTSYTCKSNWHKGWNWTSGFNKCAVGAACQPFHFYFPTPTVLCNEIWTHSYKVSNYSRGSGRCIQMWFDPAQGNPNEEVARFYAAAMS

As a reminder, the IC50 is the midpoint of a concentration-inhibition curve. One may read the Ki as the equilibrium dissociation constant of an inhibitor or competing ligand from its target. As to `Nc1nc(N)c2c(CCCc3csc(C(=O)N[C@@H](CCC(=O)O)C(=O)O)c3)coc2n1`, the inhibition entry in [1] and in [2] was “inactive” each time. Moreover, the concentration for half-maximal inhibition (IC50) in [3] came out at 82 nM. Further, the inhibition constant (Ki) in [4] was found to be 5500 nM.
`Nc1nc2[nH]c(CCCc3csc(C(=O)N[C@@H](CCC(=O)O)C(=O)O)c3)cc2c(=O)[nH]1`: the IC50 in the data set on R2 [5] was 355 nM; in the data set on R2 [6] it was more than 1000 nM; in the data set with KB [8], 0.17 nM; in the data set with KB [9], 337 nM; in data set [3], 2.4 nM. For the same molecule, the result in data set [7] was Active. Also, the Activity in [10] turned out to be 60%; in data set [11] it was 35%. Further, the inhibition entry in [1] and in [2] was “inactive” in each case. In data set [12], the inhibition result was “Active”. The Ki in data set [4] was 13 nM.

B1: Proton-coupled folate transporter (Homo sapiens), Q96NT5 (protein)
chain: MEGSASPPEKPRARPAAAVLCRGPVEPLVFLANFALVLQGPLTTQYLWHRFSADLGYNGTRQRGGCSNRSADPTMQEVETLTSHWTLYMNVGGFLVGLFSSTLLGAWSDSVGRRPLLVLASLGLLLQALVSVFVVQLQLHVGYFVLGRILCALLGDFGGLLAASFASVADVSSSRSRTFRMALLEASIGVAGMLASLLGGHWLRAQGYANPFWLALALLIAMTLYAAFCFGETLKEPKSTRLFTFRHHRSIVQLYVAPAPEKSRKHLALYSLAIFVVITVHFGAQDILTLYELSTPLCWDSKLIGYGSAAQHLPYLTSLLALKLLQYCLADAWVAEIGLAFNILGMVVFAFATITPLMFTGYGLLFLSLVITPVIRAKLSKLVRETEQGALFSAVACVNSLAMLTASGIFNSLYPATLNFMKGFPFLLGAGLLLIPAVLIGMLEKADPHLEFQQFPQSP
As a reminder, the Vmax is the rate approached at saturating substrate. As for B1, the maximum rate (Vmax) in [13] came to 24.6 pmol/mg/min; in data set [14] it was 13.4 pmol/mg/min; in data set [15] it was 3 pmol/mg/min; in [16], 9.2 pmol/mg/min.
